What is called EC50 is the concentration giving half of the maximal effect. A low value points to an effect from little substance. The Ki is a dissociation constant, usually derived from enzyme kinetics or from competition with a known ligand. Low readings indicate higher affinity, high ones lower affinity. Broadly, the Cmax is the maximum level reached in the sampled fluid or tissue. The term AUC(0-t) denotes exposure summed from dosing to a finite time, without extrapolation to infinity. The low end stands for low exposure, the high end for high exposure. In general, solubility refers to how much of the substance goes into solution per volume. Low values mean a poorly soluble substance, high ones a readily soluble substance.

From ChEMBL document CHEMBL1145402, “Discovery of potent and muscle selective androgen receptor modulators through scaffold modifications” (J Med Chem, 2007) come the findings set out here.

The target of series [1] is T1, Androgen receptor (Homo sapiens, UniProt P10275).
T1 sequence (P10275 whole entry): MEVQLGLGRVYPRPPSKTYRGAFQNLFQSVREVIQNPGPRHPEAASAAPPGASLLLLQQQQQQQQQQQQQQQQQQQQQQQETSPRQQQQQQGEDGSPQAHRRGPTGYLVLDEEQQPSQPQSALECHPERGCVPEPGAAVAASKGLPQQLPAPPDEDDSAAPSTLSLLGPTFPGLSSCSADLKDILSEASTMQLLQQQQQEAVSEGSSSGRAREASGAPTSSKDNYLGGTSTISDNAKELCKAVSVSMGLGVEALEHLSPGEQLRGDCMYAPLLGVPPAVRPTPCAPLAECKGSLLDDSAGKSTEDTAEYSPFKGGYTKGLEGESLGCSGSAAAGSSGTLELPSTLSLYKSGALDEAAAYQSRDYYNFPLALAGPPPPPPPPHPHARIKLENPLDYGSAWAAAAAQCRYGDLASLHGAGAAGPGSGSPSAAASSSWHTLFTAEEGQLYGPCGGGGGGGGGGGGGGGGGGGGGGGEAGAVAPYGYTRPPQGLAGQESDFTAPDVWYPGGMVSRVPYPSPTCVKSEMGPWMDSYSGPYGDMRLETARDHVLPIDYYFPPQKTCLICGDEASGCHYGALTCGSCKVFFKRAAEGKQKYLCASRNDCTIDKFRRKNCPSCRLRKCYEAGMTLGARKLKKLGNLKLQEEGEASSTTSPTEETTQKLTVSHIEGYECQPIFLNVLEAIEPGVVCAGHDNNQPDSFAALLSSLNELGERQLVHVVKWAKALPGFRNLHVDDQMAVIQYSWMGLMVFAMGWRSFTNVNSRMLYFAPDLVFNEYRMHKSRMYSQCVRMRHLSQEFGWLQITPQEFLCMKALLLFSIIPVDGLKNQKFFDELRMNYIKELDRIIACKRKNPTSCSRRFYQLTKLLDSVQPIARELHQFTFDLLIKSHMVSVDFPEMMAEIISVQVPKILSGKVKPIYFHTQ
Nature of the series: Agonist activity at androgen receptor expressed in C2C12 mouse cells by luciferase reporter transactivation assay. Type of series: functional, cell-based. A general note: Reporter assays use an easily measured gene product as a stand-in for the process of interest.

For series [2], the target named is T1, Androgen receptor. Nature of the series: Displacement of [3H]DHT from androgen receptor expressed in MDA-MB-453 cells. Type of series: cell-based. A general note: Displacement assays read how much labelled ligand stays bound in the presence of the test substance.
Series [3] deals with Rattus norvegicus. Nature of the series: Stimulation of ventral prostate tissue weight in Sprague-Dawley rat at 1 mg/kg, po after 14 days. Type of series: functional, Prostate gland. In outline:
(§1)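 Mature male rats were castrated two weeks before treatment. Compound was given […] once daily for two weeks, then levator ani muscle and ventral prostate were weighed. Weights are expressed as percent of a sham-operated, vehicle-treated intact control group, ±SEM.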

The nature of series [4]: Cmax in Sprague-Dawley rat at 10 mg/kg, po. Type of series: ADME, organism-based. Set-up: dose 10 mg/kg, route oral. To be noted: in vivo.
In series [5] the test system is Rattus norvegicus. Nature of the series: Stimulation of levator ani muscle weight in Sprague-Dawley rat at 1 mg/kg, po after 14 days. Type of series: functional. In short, it runs like this:
as §1

The nature of series [6]: AUC(0-4h) in Sprague-Dawley rat at 10 mg/kg. Type of series: ADME, organism-based. Also on record: time < 5 hr, dose 10 mg/kg. The note with it: plasma.
Series [7] is described as follows: Aqueous solubility of the compound. Type of series: physicochemical.
Series [8] has as its system Rattus norvegicus. Nature of the series: Stimulation of ventral prostate tissue weight in Sprague-Dawley rat at 0.01 mg/kg, po after 14 days. Type of series: functional, Prostate gland.
In series [9] the test system is Rattus norvegicus. Nature of the series: Stimulation of levator ani muscle weight in Sprague-Dawley rat at 0.01 mg/kg, po after 14 days. Type of series: functional.
The subject of series [10] is Rattus norvegicus. Nature of the series: Stimulation of levator ani muscle weight in Sprague-Dawley rat at 3 mg/kg, po after 14 days. Type of series: functional. In short, it runs like this:
as §1

Series [11] has as its system Rattus norvegicus. Nature of the series: Stimulation of ventral prostate tissue weight in Sprague-Dawley rat at 3 mg/kg, po after 14 days. Type of series: functional, Prostate gland. In outline: as §1
In series [12] the test system is Rattus norvegicus. Nature of the series: Stimulation of ventral prostate tissue weight in Sprague-Dawley rat at 0.3 mg/kg, sc after 14 days. To be noted: route subcutaneous. Type of series: functional, Prostate gland. In short, it runs like this: (§2)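 Mature male rats were castrated two weeks before dosing. Testosterone propionate was given subcutaneously for two weeks, then levator ani muscle and ventral prostate were weighed. Weights are expressed as percent of a sham-operated, vehicle-treated intact control group, ±SEM.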

Series [13] concerns Rattus norvegicus. Briefly: Stimulation of levator ani muscle weight in Sprague-Dawley rat at 0.3 mg/kg, sc after 14 days. Type of series: functional. To be noted: route subcutaneous. In short, it runs like this:
as §2

Converted amounts (≈) assume the structure as drawn.

Compound `CC[C@H]1[C@@H]2[C@H](O)CCN2C(=O)N1c1ccc(C#N)c(Cl)c1C` showed a half-maximal effective concentration (EC50) at Androgen receptor [1] of 2.6 nM. Moreover, affinity at Androgen receptor [2] was put at a Ki of 0.7 nM.
As to `Cc1c(N2C(=O)N3CC[C@@H](O)[C@H]3[C@@H]2C(F)(F)F)ccc(C#N)c1Cl`, the Activity in the series on Rattus norvegicus [3] is on record as 3%; in the series with Rattus norvegicus [5], 40%. Further, in [4], the concentration peaked (Cmax) at 819 nM. In series [6], this compound returned an AUC(0-t) at 5 h of 1.18 µM·h. The same compound displayed a concentration for a half-maximal effect (EC50) on Androgen receptor [1] of 2.9 nM. Further, the Ki on Androgen receptor [2] is 1 nM.
In the case of `Cc1c(N2C(=O)N3CC[C@@H](O)[C@H]3[C@H]2C(F)(F)F)ccc(C#N)c1Cl`, the Activity with Rattus norvegicus [3] is listed as 1%; with Rattus norvegicus [5] it was 30%. Moreover, the highest level in series [4] (Cmax) was 245 nM. In addition, in [6], the AUC(0-t) at 5 h was 0.63 µM·h. At Androgen receptor [1], this compound yielded an EC50 of 2.1 nM. At Androgen receptor [2], affinity was put at a Ki of 2.2 nM. Further, the solubility in series [7] was determined as 1140 µg/mL (≈ 3170 µM).
Consider `Cc1c(N2C(=O)[C@@H]3[C@H](O)CCN3C2=O)ccc(C#N)c1Cl`, for which, in series [4], the Cmax came out at 6900 nM. For the same compound, the Activity was determined as 3% with Rattus norvegicus [8] and 59% in the series with Rattus norvegicus [9]. The AUC(0-t) at 5 h in series [6] came out at 8.8 µM·h.
`Cc1c(N2C[C@@H]3[C@H](O)CCN3C2=O)ccc(C#N)c1Cl`: the Activity was 14% in the series with Rattus norvegicus [3] and 66% in the series on Rattus norvegicus [5]. In series [4], this compound had a Cmax of 3970 nM. Also, the AUC(0-t) at 5 h in [6] was determined as 6.38 µM·h. In addition, on Androgen receptor [1], the EC50 turned out to be 15 nM. In addition, affinity on Androgen receptor [2] was put at a Ki of 2 nM. The compound also displayed a solubility in [7] of 245 µg/mL (≈ 840 µM).
In [4], `Cc1c(N2C(=O)N3CC[C@H](O)[C@H]3[C@@H]2C)ccc(C#N)c1Cl` yielded a Cmax of 1620 nM. Besides, the Activity was determined as 44% in the series with Rattus norvegicus [10] and 4% in the series with Rattus norvegicus [11]. In series [6], the AUC(0-t) at 5 h was found to be 2.89 µM·h. In series [7], this compound came in with a solubility of 613 µg/mL (≈ 2000 µM).
Compound `CC[C@@H]1[C@@H]2[C@@H](O)CCN2C(=O)N1c1ccc(C#N)c(Cl)c1C` showed an EC50 on Androgen receptor [1] of 7.1 nM. Besides, at Androgen receptor [2], the Ki stood at 1.6 nM.
The corresponding values for `Cc1c(N2C(=O)N3CC[C@H](O)[C@H]3[C@@H]2C(F)(F)F)ccc(C#N)c1Cl` are 2.5 nM and 0.9 nM.
With `Cc1c(N2C[C@@H]3[C@H](O)CC[C@@H]3C2=O)ccc(C#N)c1Cl`, the figures for the Activity in the series on Rattus norvegicus [3] and in the series on Rattus norvegicus [5] were 6% and 45%, respectively. For the same compound, at Androgen receptor [1], the EC50 was 20 nM.
Compound `Cc1c(N2C(=O)N3CC[C@H](O)[C@H]3[C@H]2C(F)(F)F)ccc(C#N)c1Cl` gave an EC50 at Androgen receptor [1] of 48 nM. Besides, the affinity on Androgen receptor [2] corresponds to a Ki of 1.9 nM.
The corresponding values for `CC[C@@H]1[C@@H]2[C@H](O)CCN2C(=O)N1c1ccc(C#N)c(Cl)c1C` are 7.4 nM and 2.3 nM.
With `Cc1c(N2C(=O)N3CC[C@@H](O)[C@H]3[C@H]2C(C)C)ccc(C#N)c1Cl`, the half-maximal effective concentration (EC50) on Androgen receptor [1] turned out to be 108 nM. Further, the inhibition constant (Ki) at Androgen receptor [2] came out at 23 nM.
As for `CC1=C(c2ccc(C#N)c(Cl)c2C)C(=O)N2CC[C@H](O)[C@@H]12`, the EC50 on Androgen receptor [1] was found to be 2 nM.
In the case of `CCC(=O)O[C@H]1CC[C@H]2[C@@H]3CCC4=CC(=O)CC[C@]4(C)[C@H]3CC[C@]12C` [TESTOSTERONE PROPIONATE], the Activity with Rattus norvegicus [12] was determined as 68%; in the series with Rattus norvegicus [13], 70%.
